Columns and labels:
Adenosine receptor A1 [1] = molecular target: T1, Adenosine receptor A1 (Bos taurus, UniProt P28190); assay: Binding affinity towards adenosine A1 receptor of bovine brain membrane in presence of [3H]CHA at a concentration of 20 uM
T1 sequence (P28190 whole entry): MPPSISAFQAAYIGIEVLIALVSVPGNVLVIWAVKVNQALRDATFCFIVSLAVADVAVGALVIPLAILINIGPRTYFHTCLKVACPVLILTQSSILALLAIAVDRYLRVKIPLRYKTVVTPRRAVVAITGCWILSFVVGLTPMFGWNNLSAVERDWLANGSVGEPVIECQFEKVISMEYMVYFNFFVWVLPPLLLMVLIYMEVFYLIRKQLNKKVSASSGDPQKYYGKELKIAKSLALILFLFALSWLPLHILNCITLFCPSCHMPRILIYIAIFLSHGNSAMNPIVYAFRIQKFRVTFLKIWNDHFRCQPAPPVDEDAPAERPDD
Outline: (§1)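 Compounds dissolved in DMSO (2% in buffer), with blank runs for solvent effect. Membrane protein measured after solubilization in 0.75 N NaOH against a BSA standard.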

Adenosine receptor A3 [2] = molecular target: T2, Adenosine receptor A3 (Homo sapiens, UniProt P0DMS8); assay: Binding affinity towards human adenosine A3 receptor expressed in HEK293 cells in presence of [125I]-AB-MECA at a concentration of 1 uM; assay type: cell-based
T2 sequence (P0DMS8 whole entry): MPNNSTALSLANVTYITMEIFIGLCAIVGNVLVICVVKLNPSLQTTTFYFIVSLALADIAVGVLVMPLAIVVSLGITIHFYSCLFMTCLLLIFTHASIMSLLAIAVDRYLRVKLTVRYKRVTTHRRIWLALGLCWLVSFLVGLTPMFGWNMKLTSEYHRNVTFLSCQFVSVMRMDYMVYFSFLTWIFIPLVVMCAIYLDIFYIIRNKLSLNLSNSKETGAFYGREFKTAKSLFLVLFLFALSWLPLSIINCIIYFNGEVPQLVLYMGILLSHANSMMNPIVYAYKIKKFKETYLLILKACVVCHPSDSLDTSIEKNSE

[3] = tested on: Adenosine receptor A2a (Bos taurus); assay: Binding affinity towards adenosine A2A receptor of bovine striatal membrane in presence of [3H]-CGS- at a concentration of 20 uM
[4] = tested on: Adenosine receptor A2a (Bos taurus); assay: Binding affinity towards adenosine A2A receptor of bovine striatal membrane in presence of [3H]-CGS-
[5] = molecular target: T3, Adenosine receptor A3 (Homo sapiens) (UniProt P0DMS8); assay: Binding affinity towards human Adenosine A3 receptor expressed in HEK293 cells using [125I]AB-MECA at 1 uM; assay type: cell-based
T3 sequence (whole entry): T2 sequence (P0DMS8 whole entry)

[6] = molecular target: Adenosine receptor A2a (Bos taurus); assay: Binding affinity towards Adenosine A2A receptor of bovine striatal membrane using [3H]-CGS- at 20 uM
[7] = molecular target: T4, Adenosine receptor A1 (Bos taurus) (UniProt P28190); assay: Binding affinity towards Adenosine A1 receptor of bovine brain membrane using [3H]-CHA at 20 uM; outline: as §1
T4 sequence (whole entry): T1 sequence (P28190 whole entry)

Adenosine receptor A1 [8] = molecular target: T1, Adenosine receptor A1; assay: Binding affinity towards adenosine A1 receptor of bovine brain membrane using [3H]-CHA at 20 uM
Adenosine receptor A3 [9] = molecular target: T2, Adenosine receptor A3; assay: Binding affinity towards human adenosine A3 receptor expressed in HEK293 cells using [125I]AB-MECA at 1 uM; assay type: cell-based

Ki (Adenosine receptor A1 [1]) [µM] | Ki (Adenosine receptor A3 [2]) [µM] | inhibition [3] [%] | SMILES | further results
1.02 | 0.114 | – | O=c1[nH]c2ccccc2n2c(=O)n(-c3ccc(Cl)cc3)nc12 | –
0.0048 | 0.201 | 59 | O=c1n(-c2ccccc2)nc2c(NCCc3ccccc3)nc3ccccc3n12 | –
0.0063 | 0.00375 | 62 | O=C(Cc1ccccc1)Nc1nc2ccccc2n2c(=O)n(-c3ccccc3)nc12 | –
0.309 | 0.0366 | 53 | Cn1c(=O)c2nn(-c3ccccc3)c(=O)n2c2ccccc21 | –
0.515 | 0.08 | 64 | O=c1[nH]c2ccccc2n2c(=O)n(-c3ccccc3)nc12 | –
0.0011 | 0.173 | – | O=c1n(-c2cccc(F)c2)nc2c(NC3CCCC3)nc3ccccc3n12 | Ki [4]: 0.148 µM
0.0896 | 0.00147 | 53 | O=C(Nc1nc2ccccc2n2c(=O)n(-c3ccccc3)nc12)c1ccccc1 | –
0.312 | 0.0453 | – | COc1ccc(-n2nc3c(N)nc4ccccc4n3c2=O)cc1 | –
0.0801 | 0.0561 | 0 | O=c1n(-c2ccc(Cl)cc2)nc2c(NC3CCCCC3)nc3ccccc3n12 | –
0.934 | 0.016 | – | COc1ccc(-n2nc3c(=O)[nH]c4ccccc4n3c2=O)cc1 | –
0.0043 | 0.002 | – | CC(=O)Nc1nc2ccccc2n2c(=O)n(-c3ccccc3)nc12 | –
0.0042 | 0.548 | 41 | Cc1cccc(-n2nc3c(NC4CCCCC4)nc4ccccc4n3c2=O)c1 | –
0.00143 | 0.506 | – | O=c1n(-c2ccccc2)nc2c(NC3CCCCC3)nc3ccccc3n12 | –
– | 0.0275 | – | Cc1cccc(-n2nc3c(NC4CCCC4)nc4ccccc4n3c2=O)c1 | –
0.02 | 0.0285 | – | Cc1cccc(-n2nc3c(N)nc4ccccc4n3c2=O)c1 | –
– | 0.276 | – | O=C(Nc1ccccc1)Nc1nc2ccccc2n2c(=O)n(-c3ccccc3)nc12 | –
0.0049 | 0.0442 | – | O=c1n(-c2cccc(F)c2)nc2c(NC3CCCCC3)nc3ccccc3n12 | Ki [6]: 0.066 µM
– | 0.504 | 0 | Cc1ccc(-n2nc3c(=O)n(C)c4ccccc4n3c2=O)cc1 | inhibition [7]: 22%
0.406 | 1.25 | 44 | CCCn1c(=O)c2nn(-c3ccccc3)c(=O)n2c2ccccc21 | –

Ki (Adenosine receptor A1 [1]) [µM] | Ki (Adenosine receptor A3 [2]) [µM] | inhibition [3] [%] | SMILES | further results
– | 0.137 | 8 | Cn1c(=O)c2nn(-c3ccc(Cl)cc3)c(=O)n2c2ccccc21 | inhibition [7]: 29%
0.426 | 0.329 | 37 | Nc1nc2ccccc2n2c(=O)n(-c3ccc(Cl)cc3)nc12 | –
0.00042 | 0.0554 | – | O=c1n(-c2ccccc2)nc2c(NC3CCCC3)nc3ccccc3n12 | –
– | 0.197 | – | Cc1ccc(N2CN3C(=N2)C(=O)Nc2ccccc23)cc1 | inhibition [7]: 48%
0.155 | 0.025 | 0 | Cc1ccc(-n2nc3c(=O)[nH]c4ccccc4n3c2=O)cc1 | –
0.2 | 0.063 | 20 | O=c1[nH]c2ccccc2n2c(=O)n(-c3cccc(F)c3)nc12 | –
0.055 | 1.7 | 59 | O=c1n(-c2ccccc2)nc2c(NCc3ccccc3)nc3ccccc3n12 | –
2.6 | 0.96 | – | COc1ccc(NC(=O)Nc2nc3ccccc3n3c(=O)n(-c4ccccc4)nc23)cc1 | –
– | – | – | Cn1c(=O)c2[nH]c(C3CCCC3)nc2n(C)c1=O [8-CYCLOPENTYLTHEOPHYLLINE] | Ki (Adenosine receptor A1 [8]): 0.0005 µM; Ki (Adenosine receptor A3 [9]): 1.3 µM
– | – | – | O=c1n(-c2ccccc2)nc2c(NCC(c3ccccc3)c3ccccc3)nc3ccccc3n12 | Ki (Adenosine receptor A1 [8]): 0.054 µM; Ki (Adenosine receptor A3 [9]): 1.02 µM
– | – | – | Nc1cccc2c1nc(N)c1nn(-c3ccccc3)c(=O)n12 | inhibition [5]: 54%
– | 0.0483 | – | Cc1ccc(-n2nc3c(N)nc4ccccc4n3c2=O)cc1 | –
0.0093 | 0.0158 | – | CCC(=O)Nc1nc2ccccc2n2c(=O)n(-c3ccccc3)nc12 | –
0.0285 | 0.157 | – | Nc1nc2ccccc2n2c(=O)n(-c3cccc(F)c3)nc12 | –
– | 0.479 | – | C#CCn1c(=O)c2nn(-c3ccccc3)c(=O)n2c2ccccc21 | –
– | – | – | Nc1nc2ccccc2n2c(=O)n(-c3ccccc3)nc12 | inhibition [5]: 36%
0.436 | 0.091 | 5 | Cc1cccc(-n2nc3c(=O)[nH]c4ccccc4n3c2=O)c1 | –
0.0179 | 0.0409 | 61 | O=c1n(-c2ccccc2)nc2c(NCCCc3ccccc3)nc3ccccc3n12 | –

SMILES | Ki (Adenosine receptor A1 [1]) [µM] | Ki (Adenosine receptor A3 [2]) [µM] | inhibition [3] [%] | further results
Nc1nc2c(NCc3ccccc3)cccc2n2c(=O)n(-c3ccccc3)nc12 | 0.73 | – | – | inhibition [5]: 30%; Ki [6]: 0.0065 µM

From ChEMBL document CHEMBL1132980, “1,2,4-Triazolo[4,3-a]quinoxalin-1-one: a versatile tool for the synthesis of potent and selective adenosine receptor antagonists” (J Med Chem, 2000)
